# From ChEMBL document CHEMBL1132201, “Potent inhibition of Grb2 SH2 domain binding by non-phosphate-containing ligands” (J Med Chem, 1999)
# Positions of bridges follow the written chain, without caps; N, C: chain ends. Non-standard residues stand in square brackets, D forms with d. Residues, ends and D or L forms follow the SMILES beside them. pY = N[C@@H](Cc1ccc(OP(=O)(O)O)cc1)C(=O)O
# How the values were obtained:
# [1] = biological target: T1, Growth factor receptor-bound protein 2 (Homo sapiens, UniProt P62993); assay: Inhibition of Grb2 SH2 domain binding
# [2] = biological target: T1, Growth factor receptor-bound protein 2; assay: Inhibition of Grb2 SH2 domain binding by surface plasmon resonance
# Procedure, shortened: (§1)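 Biotin-DDPSpYVNVQ (SHC phosphopeptide) immobilized on SA5 streptavidin chips at 2 nM. Equilibrium Ru was read 20 s after flow ended and compared with binding without inhibitor to derive IC50. Two experiments on separate chips.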
# [3] = biological target: T1, Growth factor receptor-bound protein 2; assay: Inhibition of Growth factor receptor bound protein 2 SH2 domain binding in plasmon resonance binding assay; procedure, shortened: as §1
# [4] = biological target: T1, Growth factor receptor-bound protein 2; assay: (§2) Inhibition of Grb2 SH2 domain binding in MDA-MB-453 human breast carcinoma cell lysates
# Procedure, shortened: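 Lysates of serum-treated MDA-MB-453 cells were made in 1% Triton X-100/PBS with 0.2 mM NaVO4 and incubated 30 min with compound. Grb2 was immunoprecipitated from 5 mg lysate with anti-Grb2 and protein A Sepharose. Proteins were resolved by 8–16% SDS-PAGE, and coprecipitated p185erbB-2 was detected by anti-phosphotyrosine Western blot. Single experiment, equal lysate amounts.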
# [5] = biological target: T1, Growth factor receptor-bound protein 2; assay: as §2; details: in the assay text read “cells” for “cell lysates”
Compound,IC50 [3],IC50 [4],further results
CC[C@H](C)[C@@H]1NC(=O)[C@H](Cc2ccc(OP(=O)(O)O)cc2)NC(=O)[C@@H](NC(C)=O)CSSC[C@@H](C(N)=O)NC(=O)[C@H](CC(N)=O)NC1=O (Ac-C[pY]INC-NH2; disulfide 1-5),,,IC50 [1]: 370 nM
CC(=O)N[C@@H](Cc1ccc(OP(=O)(O)O)cc1)C(=O)NC1(C(=O)N[C@@H](CC(N)=O)C(=O)NCCCc2cccc3ccccc23)CCCCC1,,,IC50 [2]: 70 nM
CC(=O)N[C@@H](Cc1ccc(OP(=O)(O)O)cc1)C(=O)NC1(C(=O)N[C@@H](CC(N)=O)C(=O)NCCCc2c(O)ccc3ccccc23)CCCCC1,,,IC50 [1]: 11 nM
NC(=O)C[C@H](NC(=O)C1(NC(=O)[C@H](Cc2ccc(OCC(=O)O)c(C(=O)O)c2)NC(=O)C(=O)O)CCCCC1)C(=O)NCCCc1cccc2ccccc12,1300 nM,500 nM,
CC(=O)N[C@@H](Cc1ccc(O)cc1)C(=O)NC1(C(=O)N[C@@H](CC(N)=O)C(=O)NCCCc2cccc3ccccc23)CCCCC1,,,IC50 [5]: > 50000 nM
CC(=O)N[C@@H](Cc1ccc(OCC(=O)O)c(OCC(=O)O)c1)C(=O)NC1(C(=O)N[C@@H](CC(N)=O)C(=O)NCCCc2cccc3ccccc23)CCCCC1,> 100000 nM,,
CC(=O)N[C@@H](Cc1ccc(OCC(=O)O)c(C(=O)O)c1)C(=O)NC1(C(=O)N[C@@H](CC(N)=O)C(=O)NCCCc2cccc3ccccc23)CCCCC1,6700 nM,,
CC(C)[C@H](NC(=O)[C@H](CC(N)=O)NC(=O)[C@@H](NC(=O)[C@H](Cc1ccc(OP(=O)(O)O)cc1)NC(=O)[C@H](CO)NC(=O)[C@@H]1CCCN1C(=O)[C@H](CC(=O)O)NC(=O)[C@@H](N)CC(=O)O)C(C)C)C(=O)N[C@@H](CCC(N)=O)C(=O)O (H-DDPS[pY]VNVQ-OH),,,IC50 [1]: 1300 nM

# Further lines, with some results ahead:
IC50 [3],IC50 [4],Compound,further results
80 nM,500 nM,CC(=O)N[C@@H](Cc1ccc(CP(=O)(O)O)cc1)C(=O)NC1(C(=O)N[C@@H](CC(N)=O)C(=O)NCCCc2cccc3ccccc23)CCCCC1,
,500 nM,NC(=O)C[C@H](NC(=O)C1(NC(=O)[C@H](Cc2ccc(CP(=O)(O)O)cc2)NC(=O)C(=O)O)CCCCC1)C(=O)NCCCc1cccc2ccccc12,
80 nM,500 nM,CC(=O)N[C@@H](Cc1ccc(C(F)(F)P(=O)(O)O)cc1)C(=O)NC1(C(=O)N[C@@H](CC(N)=O)C(=O)NCCCc2cccc3ccccc23)CCCCC1,
